In brackets after ≈: the same amount, converted by molar mass. Entries after “also recorded” stand apart in the source; their conditions may differ. Where two headings read alike, the source gives them in different places.
Columns and labels:
SIRT2 [1] = target: T1, SIRT2 (Homo sapiens, UniProt Q8IXJ6); conditions: read-out: IC50 (SIRT2), reported; cited from earlier work
T1 sequence (Q8IXJ6 1-389): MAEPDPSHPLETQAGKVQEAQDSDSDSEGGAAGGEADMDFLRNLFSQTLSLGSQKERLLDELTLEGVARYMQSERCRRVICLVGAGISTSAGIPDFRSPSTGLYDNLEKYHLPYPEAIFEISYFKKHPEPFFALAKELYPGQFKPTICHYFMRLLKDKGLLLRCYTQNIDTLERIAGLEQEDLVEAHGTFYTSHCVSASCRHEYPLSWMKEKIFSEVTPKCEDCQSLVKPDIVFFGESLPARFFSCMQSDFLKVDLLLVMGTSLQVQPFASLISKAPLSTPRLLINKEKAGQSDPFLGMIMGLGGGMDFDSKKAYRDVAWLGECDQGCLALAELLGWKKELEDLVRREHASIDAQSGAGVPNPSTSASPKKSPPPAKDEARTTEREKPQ

Artemia salina = conditions: cited from earlier work
Biomphalaria glabrata = conditions: cited from earlier work
Candida albicans = conditions: 100 µg/disk; cited from earlier work
sodium channels = test: Sodium channel blocking assay in neuro-2a cells; assay type: cell-based, mouse
[2] = system: NCI-H460 lung tumor cells; test: Cytotoxicity assay; assay type: cell-based; conditions: human lung H-460
How it was run: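 NCI-H460 cells were seeded at 6000 cells/well in 96-well plates and dosed 24 h later. The test compound was dissolved in DMSO and diluted into medium without fetal bovine serum, with DMSO below 0.5% final. Viability was read by MTT reduction.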

SIRT2 [3] = target: T1, SIRT2; test: Initial SIRT2 inhibitory assay; assay type: biochemical
How it was run: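 Reactions contained 50 µM fluor de Lys substrate, 270 nM SIRT2 and 1 mM NAD, with or without test compound, in Buffer A (25 mM Tris-HCl pH 8.0, 137 mM NaCl, 2.7 mM KCl, 1 mM MgCl2). Blanks lacked NAD. After 2 h at 37°, reactions were stopped with 2.7 mg/mL trypsin in Buffer A and developed for 20 min. Fluorescence was read at ex 360/em 460 nm.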

SIRT2 [4] = target: T1, SIRT2; test: Secondary SIRT2 inhibitory assay; assay type: biochemical; conditions: second assay system; for IC50: read-out: SIRT2 IC50 ± SE
SIRT1 = target: T2, SIRT1 (Homo sapiens, UniProt Q96EB6); test: Secondary SIRT1 inhibitory assay; assay type: biochemical; conditions: read-out: SIRT1 IC50 ± SE; second assay system
T2 sequence (Q96EB6 1-747): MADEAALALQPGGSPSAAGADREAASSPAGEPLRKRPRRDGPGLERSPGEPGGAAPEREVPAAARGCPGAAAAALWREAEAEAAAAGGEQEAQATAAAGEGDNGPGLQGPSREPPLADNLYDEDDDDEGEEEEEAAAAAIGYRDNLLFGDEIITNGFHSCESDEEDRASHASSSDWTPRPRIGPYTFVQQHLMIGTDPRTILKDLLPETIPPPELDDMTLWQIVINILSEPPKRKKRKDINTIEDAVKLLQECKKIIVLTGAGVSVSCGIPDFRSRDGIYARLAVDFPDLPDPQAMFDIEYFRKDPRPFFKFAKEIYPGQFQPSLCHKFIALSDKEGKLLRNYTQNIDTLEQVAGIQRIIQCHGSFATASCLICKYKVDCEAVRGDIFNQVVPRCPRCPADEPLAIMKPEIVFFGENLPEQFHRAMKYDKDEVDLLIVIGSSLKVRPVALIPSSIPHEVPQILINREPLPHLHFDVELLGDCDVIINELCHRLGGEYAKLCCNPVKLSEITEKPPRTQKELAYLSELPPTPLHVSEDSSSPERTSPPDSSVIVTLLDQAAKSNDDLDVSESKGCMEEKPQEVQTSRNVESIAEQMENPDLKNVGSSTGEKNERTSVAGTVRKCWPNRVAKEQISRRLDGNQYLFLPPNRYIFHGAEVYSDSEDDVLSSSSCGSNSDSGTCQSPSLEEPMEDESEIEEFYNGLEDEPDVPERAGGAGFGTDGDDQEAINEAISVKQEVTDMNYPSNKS

Q: Which IC50 (SIRT2 [1]) does the source give for O=c1oc2ccccc2c2oc3cc(O)c(O)cc3c12 [8,9-dihydroxybenzo-[4,5]furo[3,2-c]chromen-6-one] here?
A: The IC50 was 45 µM.

Q: What does the source list for CCCCCCCCCCC[C@]1(CO)CCCC(=O)O1 [Compound 1, Tanikolide]?
A: LC50 brine shrimp (Artemia salina): 3.6 mg/L (≈ 12.7 µM); LC50 snail (Biomphalaria glabrata): 9.0 mg/L (≈ 31.6 µM); diameter zone inhibition (Candida albicans): 13 mm

Q: What does the source list for CCCCCCCCCCCC(O)(CO)CCCC(=O)O (stereo not shown) [Compound 2, Tanikolide seco acid]?
A: sodium channel blocking activity (sodium channels; highest concentration tested 10 µM): inactive; cytotoxicity to H-460 cell line ([2]; at 9.9 µM): moderately toxic; also recorded: moderate cytotoxicity; SIRT2 inhibitory activity (SIRT2 [3]; highest concentration tested 50 µM): inactive

Q: Which IC50 (SIRT2 [4]; listed as 5) does the source give for (5R, 5’R)-tanikolide dimer [Compound 3] here?
A: The IC50 was 3.3 ± 0.2 µM.

Q: What about the “fold more potent to the SIRT2 isoform than to SIRT1” value (SIRT2 [4]) of the same molecule?
A: Its value is “approximately 10 fold”.

Q: And the “inhibition in sodium channel blocking assay” value (sodium channels; at 5.2 µM)?
A: Its value is 54%.

Q: And the “cytotoxicity to H-460 cell line” value ([2]; at 10 µM)?
A: The value was “did not have any activity”.

Q: And the IC50 (SIRT2 [3]; read-out: IC50 against SIRT2, initial assay format)?
A: The IC50 was 0.176 µM.

Q: And the IC50 (SIRT1)?
A: The IC50 was 36.4 ± 8.1 µM.

Q: With (5R, 5’S)-tanikolide dimer [Compound 4] as the molecule, how does the IC50 (SIRT2 [4]) read?
A: Its IC50 is 2.4 ± 0.2 µM.

Q: What about the “fold more potent to the SIRT2 isoform than to SIRT1” value (SIRT2 [4]) of the same molecule?
A: Its value is “approximately 10 fold”.

Q: And the IC50 (SIRT1)?
A: The IC50 was 28.8 ± 4.3 µM.

Q: What does the source list for (5S, 5’S)-tanikolide dimer [ent-5]?
A: IC50 (SIRT2 [4]): 3.1 ± 0.3 µM; fold more potent to the SIRT2 isoform than to SIRT1 (SIRT2 [4]): approximately 10 fold; IC50 (SIRT1): 34.5 ± 3.5 µM

— paper PMC2736347 (The Journal of organic chemistry, 2009)
